Legend:
Integrin alpha-4/beta-1 [1] = molecular target: T1, Integrin alpha-4/beta-1 (Homo sapiens, UniProt P05556+P13612); test: Inhibition of VCAM binding to Alpha4-beta1 integrin of human eosinophil cell; assay type: protein-complex assay
Integrin alpha-4/beta-1 [2] = molecular target: T1, Integrin alpha-4/beta-1; test: Inhibition of Alpha4-beta1 integrin in Jurkat cells; assay type: cell-based
Summary of the method: (§1)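 Calcein-labelled Jurkat cells were allowed to bind human recombinant sVCAM-1 in the presence of serial dilutions of compound, giving IC50. Values are means ± standard error of the number of independent experiments.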

Integrin alpha-4/beta-1 [3] = molecular target: T1, Integrin alpha-4/beta-1; test: Inhibition of Alpha4-beta1 integrin in Jurkat cells (Not active); assay type: cell-based; summary of the method: as §1
Integrin alpha-4/beta-1 [4] = molecular target: T1, Integrin alpha-4/beta-1; test: Inhibition of human recombinant sVCAM-1 binding to alpha4-beta1 integrin (VLA-4) in ELISA; assay type: protein-complex assay

T1 sequence (P05556 whole entry): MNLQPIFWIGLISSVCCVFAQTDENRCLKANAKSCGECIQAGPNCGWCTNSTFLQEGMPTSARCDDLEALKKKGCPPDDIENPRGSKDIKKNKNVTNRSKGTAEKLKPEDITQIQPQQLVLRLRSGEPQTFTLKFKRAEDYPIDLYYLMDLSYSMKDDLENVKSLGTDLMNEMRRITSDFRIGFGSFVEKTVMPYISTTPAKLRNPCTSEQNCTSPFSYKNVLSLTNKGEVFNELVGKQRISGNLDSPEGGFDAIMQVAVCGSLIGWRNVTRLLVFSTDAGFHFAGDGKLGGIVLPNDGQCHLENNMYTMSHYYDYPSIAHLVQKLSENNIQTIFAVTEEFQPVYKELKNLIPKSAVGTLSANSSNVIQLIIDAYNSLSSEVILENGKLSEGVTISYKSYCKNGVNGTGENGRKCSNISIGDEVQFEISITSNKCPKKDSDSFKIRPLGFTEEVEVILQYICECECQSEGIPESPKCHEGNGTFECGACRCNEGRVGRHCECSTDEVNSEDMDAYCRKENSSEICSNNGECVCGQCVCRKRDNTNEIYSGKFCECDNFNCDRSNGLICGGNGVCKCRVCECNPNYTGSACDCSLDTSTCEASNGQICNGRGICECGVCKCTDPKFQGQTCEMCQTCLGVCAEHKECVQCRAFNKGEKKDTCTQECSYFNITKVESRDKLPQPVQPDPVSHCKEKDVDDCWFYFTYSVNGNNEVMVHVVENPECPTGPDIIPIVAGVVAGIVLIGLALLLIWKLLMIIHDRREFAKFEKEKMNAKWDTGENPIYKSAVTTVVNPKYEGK
T1 sequence (P13612 whole entry): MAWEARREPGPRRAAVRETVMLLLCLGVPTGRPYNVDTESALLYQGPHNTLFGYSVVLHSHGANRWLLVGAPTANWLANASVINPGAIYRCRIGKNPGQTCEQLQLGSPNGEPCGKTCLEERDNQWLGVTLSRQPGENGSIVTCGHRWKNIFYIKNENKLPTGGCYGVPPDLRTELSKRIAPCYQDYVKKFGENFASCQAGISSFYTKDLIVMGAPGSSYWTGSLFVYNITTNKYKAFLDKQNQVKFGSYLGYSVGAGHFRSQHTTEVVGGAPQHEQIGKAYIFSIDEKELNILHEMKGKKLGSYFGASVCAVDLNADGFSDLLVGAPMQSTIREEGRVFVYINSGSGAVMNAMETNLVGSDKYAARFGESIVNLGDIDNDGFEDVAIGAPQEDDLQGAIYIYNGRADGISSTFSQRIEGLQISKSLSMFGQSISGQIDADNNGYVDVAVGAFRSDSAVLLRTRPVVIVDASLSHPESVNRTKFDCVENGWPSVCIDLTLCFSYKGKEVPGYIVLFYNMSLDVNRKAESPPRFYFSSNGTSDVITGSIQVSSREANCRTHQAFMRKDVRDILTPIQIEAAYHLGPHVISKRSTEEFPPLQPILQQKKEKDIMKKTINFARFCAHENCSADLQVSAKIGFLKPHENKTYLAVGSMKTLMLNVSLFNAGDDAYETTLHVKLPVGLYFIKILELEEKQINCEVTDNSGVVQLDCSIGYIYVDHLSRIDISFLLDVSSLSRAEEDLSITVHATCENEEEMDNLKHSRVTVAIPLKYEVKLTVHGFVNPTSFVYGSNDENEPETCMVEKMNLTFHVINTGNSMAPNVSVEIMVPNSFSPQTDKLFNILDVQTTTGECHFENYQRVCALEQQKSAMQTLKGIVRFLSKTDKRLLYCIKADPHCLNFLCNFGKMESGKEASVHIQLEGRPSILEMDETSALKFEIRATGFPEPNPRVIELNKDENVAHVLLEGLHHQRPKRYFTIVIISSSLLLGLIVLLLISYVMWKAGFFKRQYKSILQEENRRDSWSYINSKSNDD

Row | Structure (SMILES) | IC50 (Integrin alpha-4/beta-1 [1]) [nM] | IC50 (Integrin alpha-4/beta-1 [2]) [nM] | IC50 (Integrin alpha-4/beta-1 [3]) | IC50 (Integrin alpha-4/beta-1 [4])
1 | Cc1ccccc1NC(=O)Nc1ccc(CC(=O)N[C@@H](CC(C)C)c2cc(CCC(=O)O)on2)cc1 | 143 | 27 |  | 
2 | Cc1ccccc1NC(=O)Nc1ccc(CC(=O)N[C@@H](CC(C)C)c2ncc(CCC(=O)O)o2)cc1 | 171 | 45 |  | 
3 | Cc1ccccc1NC(=O)Nc1ccc(CC(=O)N[C@@H](CC(C)C)c2cc(-c3ccccc3C(=O)O)on2)cc1 |  |  | Not Active | 
4 | Cc1ccccc1NC(=O)Nc1ccc(CC(=O)N[C@@H](CC(C)C)c2ncc(CC(=O)O)s2)cc1 |  | 2400 |  | 
5 | Cc1ccccc1NC(=O)Nc1ccc(CC(=O)N[C@@H](CC(C)C)c2cc(-c3cccc(C(=O)O)c3)on2)cc1 |  |  | Not Active | 
6 | Cc1ccccc1NC(=O)Nc1ccc(CC(=O)N[C@@H](CC(C)C)c2ncc(CCC(N)=O)s2)cc1 |  |  |  | Not Active
7 | COc1cc(CC(=O)N[C@@H](CC(C)C)c2cc(CCC(=O)O)on2)ccc1NC(=O)Nc1ccccc1C | 1 | 0.69 |  | 
8 | Cc1ccccc1NC(=O)Nc1ccc(CC(=O)N[C@@H](CC(C)C)c2ncc(CCC(=O)O)s2)cc1 | 180 | 16 |  | 
9 | Cc1ccccc1NC(=O)Nc1ccc(CC(=O)N[C@@H](CC(C)C)c2cc(CCCC(=O)O)on2)cc1 |  | 1800 |  | 
10 | Cc1ccccc1NC(=O)Nc1ccc(CC(=O)N[C@@H](CC(C)C)C2=NOC(CCC(=O)O)C2)cc1 (stereo partly drawn) | 495 | 88 |  | 
11 | Cc1ccccc1NC(=O)Nc1ccc(CC(=O)N[C@@H](CC(C)C)c2nc(CCC(=O)O)cs2)cc1 |  | 2040 |  | 
12 | Cc1ccccc1NC(=O)Nc1ccc(CC(=O)N[C@@H](CC(C)C)C2=NOC(CCC(=O)O)(CCC(=O)O)C2)cc1 | 347 | 67 |  | 

From ChEMBL document CHEMBL1133975, “Isoxazolyl, oxazolyl, and thiazolylpropionic acid derivatives as potent alpha(4)beta(1) integrin antagonists” (Bioorg Med Chem Lett, 2001)
